High-throughput results deposited in PubChem BioAssay by several laboratories.
G6PDH CS: inhibits Leuconostoc G6PDH, flagging false hits in G6PDH-based assays; 200,000 compounds, 0.12% hits; AID 1020; inhibition, % at 5 µM; Purified L. mesenteroides G6PDH, diaphorase/resazurin coupled fluorescence, 45 min
Diaph inh CS: inhibits diaphorase or chemically oxidizes, flagging diaphorase assay artifacts; 190,000 compounds, 0.69% hits; inhibition, % at 20 µM; diaphorase resazurin-to-resorufin fluorescence, NADH, 16 min; bacterial (C. kluyveri) enzyme, not human;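 active = primary screen inhibition at 20 µM above a set limit, cut at about 50% in these data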;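 also: plate controls were DMSO with full reaction for no effect and wells lacking NADH for full effect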
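Benchmarks: positive control wells lacking NADH, neutral wells with DMSO only. System: bacterial diaphorase enzyme (C. kluyveri). Input: 0.14 U/mL diaphorase, enzyme working solution. Detection: resorufin fluorescence, excitation 544 nm, emission 590 nm. Times: 16-min room-temperature incubation before reading.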
Diaphorase act: activates diaphorase or chemically reduces, flagging diaphorase assay artifacts; AID 1229; 190,000 compounds, 0.005% hits; activation factor at 20 µM; Diaphorase/resazurin coupled assay, resorufin fluorescence, 16 min; active compounds read high; 1 = vehicle wells, 0 = NADH-free wells;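 active = diaphorase activity raised at least twofold by the compound at 20 µM; inactive = activation factor below 2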
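Material: bacterial diaphorase enzyme (C. kluyveri); amount: enzyme 0.07 U/mL final; reagent: NADH substrate 0.114 mM plus resazurin dye 0.1 mM, final; doses: single compound dose of 20 µM, 1% DMSO final; timing: 16 min enzyme reaction, ambient temperature; measured by: fluorescence of resorufin, 544 nm excitation, 590 nm emission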
Redox H2O2 prof: compounds producing H2O2 with reducing agent – biochemical, NIH compound library profiling, artefact control for MLSCN library redox annotation, primary screen; DTT-dependent redox cycling H2O2, phenol red/HRP absorbance; 100% = 100 µM peroxide control, 0% = buffer; activation, % at 10 µM; 200,000 compounds, 0.03% hits;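 active = activation of at least 50% relative to the plate's high and low controls in the primary single-dose screen; inactive = activation below 50%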;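 also: compound incubated with DTT at 0.8 mM final as the reducing agent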
PfG6PD inh: PfG6PD (Plasmodium falciparum) enzyme inhibition | PfGluPho enzyme, NADPH resazurin-diaphorase fluorescence | inhibition, % at 20 µM | 350,000 compounds, 0.78% hits | AID 504690;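 active = inhibition reaching at least a set limit at 20 µM in the primary screen, cut at about 59% in these data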;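 also: 0% = DMSO wells with substrate and 100% = DMSO wells lacking glucose-6-phosphate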
Lmaj promast: inhibitors of Leishmania major promastigote growth; AID 1063; Leishmania major promastigotes, resazurin fluorescence viability; 200,000 compounds, 9% hits; inhibition, % at 10 µM;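 also: promastigotes grown with compound for 44 hours at 28 °C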
* = called active by the depositor; . = no result shown. Shown is part of a subset that was picked to be rich in hits. Rule as the data show it, unless noted: active = inhibition above about 50%; inactive = the rest.

SMILES	G6PDH CS	Diaph inh CS	Diaphorase act	Redox H2O2 prof	PfG6PD inh	Lmaj promast
O=c1c2c3c(sc2ncn1/N=C/c1ccc([N+](=O)[O-])o1)CCCC3	8.5	24.1	0.8	1.9	38.4	96.0*
Cc1ccc(OCC(=O)N/N=C/C=C/c2ccco2)cc1C	-6.1	16.9	0.8	0.1	44.3	-2.0
O=C(CC(c1ccccc1)c1cc(Cl)ccc1O)NCCCN1CCOCC1 (stereo not given)	.	.	.	.	-13.4	.
Cc1ncc(CO)c(/C=N/NC(=O)c2ccc(Br)cc2)c1O	-20.5	22.2	0.8	0.3	.	97.7*
CC(C)c1ccccc1NC(=S)NC1CCN(Cc2ccccc2)CC1	-7.1	6.9	0.9	0.6	-7.9	74.4*
O=C(CN1CCN(S(=O)(=O)c2ccc(Cl)s2)CC1)N1CCOCC1	.	.	.	.	-3.6	.
CN(CC(=O)Nc1c(Cl)cccc1Cl)C(=O)c1cc(S(=O)(=O)N(C)C)ccc1N1CCCC1	.	.	.	.	-7.8	.
O=C(Nc1ccccc1N1CCN(c2ccc(F)cc2)CC1)C12CC3CC(CC(C3)C1)C2	4.0	15.6	0.8	2.7	2.1	99.6*
CC(C)(Oc1ccc(Cl)cc1)C(=O)N1CCN(c2ccccn2)CC1	1.2	19.6	0.8	1.4	8.9	62.2*
CCN1CCN(C(=S)NCc2ccc(C)cc2)CC1	-4.0	12.4	0.9	-0.1	-10.8	83.4*
COc1cc(OC)cc(C(=O)Nc2ccc(N3CCOCC3)cc2N2CCOCC2)c1	.	.	.	.	3.6	.
CN(C)CC(C)(C)NS(=O)(=O)c1ccc(Cl)cc1	3.9	9.8	0.9	0.0	-24.6	-5.1
C=CCN(c1ccccc1C(=O)NCC(=O)O)S(=O)(=O)c1ccccc1C	.	.	.	.	-13.5	.
CC(Sc1nnc(NC2CC2)s1)C(=O)Nc1ccc(N2CCOCC2)cc1 (stereo not given)	.	.	.	.	11.2	.
CC(=O)Oc1cccc(C(=O)Nc2ccccc2C(=O)N2CCCC2)c1	.	.	.	.	-5.5	.
Cc1cc(N2CCC(C)CC2)nc(-c2ccccc2O)n1	.	.	.	.	-7.8	.
O=C(CN1C(=O)c2cccc([N+](=O)[O-])c2C1=O)N1CCN(S(=O)(=O)c2ccccc2)CC1	.	.	.	.	-9.9	.
Cc1cc(NCCN2CCOCC2)n2nc(C)c(-c3ccc(Cl)cc3)c2n1	8.2	4.9	1	-0.4	6.9	93.8*
COc1cc(CNCCCN2CCOCC2)cc(Br)c1OCc1ccc(Cl)cc1	9.1	-35.5	1.4	-1.4	12.6	100.5*
Cc1cccc(NC(=O)/C(C#N)=C\c2cccnc2)c1	-7.4	24.6	0.8	-1.8	-2.0	1.2
Nc1nc(SCc2ccccc2)cc(SCc2ccccc2)n1	.	.	.	.	8.6	.
O=C(COc1ccc(S(=O)(=O)NC2CCCCC2)cc1)NC1CCCCC1	-6.0	6.7	0.9	-0.2	15.5	10.0
O=C(N/N=C/c1ccccn1)c1cc(-c2ccc(Cl)cc2)nc2ccccc12	-4.0	13.0	0.9	1.1	-8.8	97.8*
CCN(CC)S(=O)(=O)c1ccc(C(=O)O)cc1	.	.	.	.	-4.8	.
CC1CCN(CCOCCOc2ccc(Cl)cc2Br)CC1	10.8	1.1	1	2.3	-5.6	100.5*
SMILES	G6PDH CS	Diaph inh CS	Diaphorase act	Redox H2O2 prof	PfG6PD inh	Lmaj promast
COc1ccccc1NC(=O)NC1(C(=O)N2CCCCC2)CCCCC1	.	.	.	.	0.9	.
Cc1ccc(C)n1-c1ccc(C(=O)NN=C2CCCC2)cc1	-0.8	8.1	0.9	-0.6	2.9	-6.3
O=C(N/N=C/c1ccncc1)c1cc([N+](=O)[O-])cc([N+](=O)[O-])c1	9.1	10.9	0.9	0.0	-9.8	95.8*
O=C(c1cc(-c2ccncc2)nc2ccccc12)N1CCN(S(=O)(=O)/C=C/c2ccccc2)CC1	6.0	-0.3	1	0.5	-24.5	97.5*
O=C(OCn1ncc(Br)c(Br)c1=O)c1ccc(F)cc1	15.4	14.9	0.9	0.2	24.2	99.8*
CCN(c1ccccc1)S(=O)(=O)c1ccc(OC)c(NC(=O)Cc2ccc(F)cc2)c1	.	.	.	.	6.1	.
C=C(C)[C@@H]1CC=C(CO)CC1	.	.	.	.	14.9	.
Cc1cccc(C(=O)Nc2cccc(NC(=O)c3ccccc3)c2)c1	.	.	.	.	4.6	.
Cc1cccc(NC(=O)C2CCN(S(=O)(=O)c3c(C)noc3C)CC2)c1	.	.	.	.	2.9	.
C[C@H]1CCC2[C@](C)(CO)[C@@H](O)CC[C@]2(C)[C@@]12CCC(CO)(CCO)O2 (stereo not given in full)	.	.	.	.	-8.2	.
O=C(O)c1cn(-c2ccc(F)cc2)c2cc(N3CCNCC3)c(F)cc2c1=O	.	.	.	.	-11.0	.
Oc1[nH]c2ccccc2c1N=Nc1ccc(C(F)(F)F)cn1	-3.5	0.9	1	-6.5	7.5	55.0*
CC1(C)Oc2ccc(/C=C/C(=O)N3CCOCC3)c(O)c2C(N2CCOCC2)C1O (stereo not given)	0.8	15.3	0.8	-0.4	.	-7.0
COc1ccccc1-c1cc(C(F)(F)F)nc(S(=O)(=O)CCCC(=O)O)n1	-0.4	8.2	0.9	0.1	-11.7	0.3
Cc1ccc(C(O)CN2C3=NCCN3c3ccccc32)cc1 (stereo not given)	1.0	22.8	0.8	12.4	-20.2	96.1*
O=C(Cn1c(S(=O)(=O)Cc2ccccc2)nc2ccccc21)N1CCCCC1	0.6	-3.9	1	-0.9	-10.3	41.5
CC(C)CCSc1nc(N)c(C#N)cc1C#N	0.8	14.0	0.9	1.0	3.2	75.8*
Cc1ccc(S(=O)(=O)/N=C2\C=C(Nc3ccc(O)cc3)C(=O)c3ccccc32)cc1	.	.	.	.	111.5*	.
COc1ccc(-c2nc(-c3ccccc3)nc(N3CCN(C)CC3)c2C#N)cc1	5.7	8.1	0.9	-7.9	8.7	19.8
Cc1ccnc2c(N3C(=O)C4C5c6ccccc6C(c6ccccc65)C4C3=O)cccc12 (stereo not given)	13.7	12.3	0.9	-4.5	0.3	58.2*
CCCCCNC(=O)c1ccc2c(=O)[nH]c3c(C(=O)NCC4CCCO4)sc(=S)n3c2c1 (stereo not given)	-2.4	64.8*	0.4	0.3	5.5	-3.1
COc1ccc(-c2nc(-c3ccc4c(c3)OCO4)[nH]c2-c2ccc(OC)cc2)cc1	18.1	19.8	0.8	0.0	14.6	90.2*
O=C(OCCN1C(=O)c2cccc3c(N4CCOCC4)ccc(c23)C1=O)c1cc(Cl)cc(Cl)c1	-6.3	17.8	0.8	1.6	.	71.0*
CCN(CC)C(=O)CSc1ncnc2sc(C)c(C)c12	17.1	8.5	0.9	0.9	-10.8	3.5
COc1ccc(C(=O)N2CCN(Cc3nc(CC4CC4)no3)CC2)cc1	1.6	13.8	0.9	-0.9	-7.8	-3.5
